Data: PubChem BioAssay
Activity calls are given as the source filed them.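 The calls were made as follows, unless noted: active = viability at or under a set limit in both replicates, limit being median viability minus 3 SD (cut at about 48% in these data, passing the limit was not always enough); inconclusive = at or under the limit in just one replicate; inactive = at or above the limit in both replicates.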

Assays:
[1] = Her2 expression decrease, cell viability multiplex – SKBR3 breast tumor cells, AlphaScreen, ATP viability, primary screen (AID 461;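 active = Her2 level under about 52% in both replicate screens, with viability over 70% of control, limit read from the data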;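 as to Her2 level: lower value means less Her2 protein in the cells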;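 as to viability: percent of carrier control wells set as 100% viability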); details: SKBR3 Her2 protein level, 18-24 h, measured here: SKBR3 viability, ATP luminescence, at 10 µM
[2] = target: Receptor tyrosine-protein kinase erbB-2 (Homo sapiens) (UniProt P04626); test: as above; details: 18-24 h, at 10 µM, stronger effect = lower value
[3] = reduced viability of SK-BR-3 breast cancer cells – cell-based, 24 h, human, pilot screen (AID 572;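 active = viability at or below 10% of carrier control in both of two separate runs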;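 also: compound exposure lasted between 18 and 24 h rather than exactly 24 h; 100% = carrier-treated control wells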); details: SK-BR-3 viability, CellTiter-Glo luminescence, at 10 µM, stronger effect = lower value
[4] = HUVEC growth inhibition – cell-based, human, primary screen (AID 575;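 active = viability at or below 30% in both replicate assays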;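 also: 100% = median of untreated cell wells with 0.1% DMSO on each plate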); details: HUVEC proliferation, CellTiter-Glo luminescence, 72 h; at 10 µM; stronger effect = lower value
In short: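 Assay system: Primary human umbilical vein endothelial cells | Quantity: 1250 cells per well | Medium: Supplemented EBM, 2% fetal bovine serum | Detection: CellTiter-Glo luminescence measuring cellular ATP | Read-out: % viability vs DMSO wells | Plate: Collagen-coated 384-well format | Times: 72 h exposure, 37 °C, 5% CO2, 30 min RT equilibration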

[5] = H69AR cell proliferation blockers – human, duplicate replicates, primary screen (AID 580); details: H69AR lung tumor cells viability, ATP luminescence, 72 h; at 10 µM; stronger effect = lower value;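 also: 100% = mean luminescence of untreated wells and 0% = no signal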
[6] = MRP1 drug-resistance reversers in H69AR cells – cell-based, doxorubicin co-treatment, pilot screen (AID 601;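 active = viability loss from added drug above about 55%, and viability with drug at most 40%, in both replicates, limit read from the data, passing the limit was not always enough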); details: CellTiter-Glo, 72 h, at 10 µM; for differential viability (reversal): stronger effect = higher value
[7] = yeast transport mutant growth inhibition pilot in 384-well plates, post-Golgi transport modulator project (AID 636; in the data active = inhibition above about 31%); details: absorbance 615 nm, about 18 h, stronger effect = higher value
[8] = growth suppression of yeast trafficking mutant, preliminary HTS, modulators of trafficking downstream of Golgi apparatus project, 1536-format plate, OD 615 nm (AID 637; in the data active = inhibition above about 30%); details: yeast transport mutant growth, absorbance 615 nm, 18 h; stronger effect = higher value
[9] = H69AR cells + 2 uM doxorubicin, measured here: viability with 2 uM doxorubicin, stronger effect = lower value
[10] = H69AR cells, compound alone cytotoxicity

Receptor tyrosine-protein kinase erbB-2 (Homo sapiens), sequence (P04626 whole entry, looked up): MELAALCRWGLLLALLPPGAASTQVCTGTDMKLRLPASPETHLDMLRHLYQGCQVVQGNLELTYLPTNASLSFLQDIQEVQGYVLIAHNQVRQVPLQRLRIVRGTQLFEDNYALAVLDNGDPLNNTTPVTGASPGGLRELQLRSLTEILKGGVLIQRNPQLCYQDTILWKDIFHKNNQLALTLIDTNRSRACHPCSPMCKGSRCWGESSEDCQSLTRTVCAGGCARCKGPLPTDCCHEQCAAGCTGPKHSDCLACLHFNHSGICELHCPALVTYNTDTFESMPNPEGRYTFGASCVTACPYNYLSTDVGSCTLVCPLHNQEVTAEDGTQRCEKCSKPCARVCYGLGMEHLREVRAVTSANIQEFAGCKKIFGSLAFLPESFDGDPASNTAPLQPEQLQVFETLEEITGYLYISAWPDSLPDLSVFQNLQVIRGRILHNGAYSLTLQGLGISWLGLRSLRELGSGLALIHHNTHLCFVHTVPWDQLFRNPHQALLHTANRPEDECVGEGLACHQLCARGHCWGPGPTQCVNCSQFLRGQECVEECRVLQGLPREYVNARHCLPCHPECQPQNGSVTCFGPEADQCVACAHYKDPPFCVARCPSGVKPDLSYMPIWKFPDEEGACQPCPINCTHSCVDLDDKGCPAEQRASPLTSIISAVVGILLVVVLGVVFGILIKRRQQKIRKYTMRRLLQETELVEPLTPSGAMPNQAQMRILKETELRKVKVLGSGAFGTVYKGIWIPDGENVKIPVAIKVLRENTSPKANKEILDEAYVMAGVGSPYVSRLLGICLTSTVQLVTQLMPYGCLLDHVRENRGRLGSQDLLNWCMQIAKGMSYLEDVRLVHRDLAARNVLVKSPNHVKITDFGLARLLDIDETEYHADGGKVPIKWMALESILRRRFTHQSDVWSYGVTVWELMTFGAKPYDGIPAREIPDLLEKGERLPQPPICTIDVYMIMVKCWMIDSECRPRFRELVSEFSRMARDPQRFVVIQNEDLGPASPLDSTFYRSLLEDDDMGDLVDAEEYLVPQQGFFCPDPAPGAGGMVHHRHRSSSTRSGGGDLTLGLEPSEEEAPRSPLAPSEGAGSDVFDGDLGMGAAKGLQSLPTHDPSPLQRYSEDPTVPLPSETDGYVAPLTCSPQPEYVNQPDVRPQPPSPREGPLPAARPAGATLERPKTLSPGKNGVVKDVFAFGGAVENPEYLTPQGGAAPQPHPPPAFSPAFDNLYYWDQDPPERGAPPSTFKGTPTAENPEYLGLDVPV

Row | Compound | viability [1] [%] | Her2 level [2] | viability [3] | viability [4] | viability [5] | differential viability (reversal) ([6]; H69AR cells + 2 uM doxorubicin) | viability [6, 9] [%] | viability [6, 10] [%] | inhibition [7] | inhibition [8]
1 | Nc1ncnc2nc(SCCN3CCCCC3)[nH]c12 | 119 | 88% (inactive) | 119% (inactive) | 102% (inactive) | 100% (inactive) | 3.13% (inactive) | 97.3 | 100 | 3.29% (inactive) | -5.32% (inactive)
2 | CC(C)(C)n1cnc2cc(NS(=O)(=O)c3ccc(Br)cc3)ccc21 | 104 | 69.5% (inactive) | 104% (inactive) | 80.2% (inactive) | 87% (inactive) | -8.39% (inactive) | 95.4 | 87 | -1.58% (inactive) | -0.48% (inactive)
3 | COc1ccccc1-n1c(-c2cccnc2)n[nH]c1=S | 88 | 109% (inactive) | 88% (inactive) | 110% (inactive) | 109% (inactive) | 6.74% (inactive) | 102 | 109 | -0.4% (inactive) | -2.95% (inactive)
4 | CCN(CC)CCCn1c(=S)[nH]c2cc(Cl)ccc2c1=O | 101 | 96% (inactive) | 101% (inactive) | 106% (inactive) | 97% (inactive) | 6.63% (inactive) | 90.4 | 97 | -6.27% (inactive) | 1.8% (inactive)
5 | COc1cc(Br)cc(/C=N/c2ncn[nH]2)c1O | 134 | 89% (inactive) | 134% (inactive) | 35.2% (inactive) | 86.6% (inactive) | -17.5% (inactive) | 104 | 86.6 | -4.81% (inactive) | -3.44% (inactive)
6 | CCNC(=O)c1ccc(NS(=O)(=O)c2ccccc2)cc1 | 124 | 91% (inactive) | 124% (inactive) | 86.1% (inactive) | 90.5% (inactive) | -1.69% (inactive) | 92.2 | 90.5 | 0% (inactive) | 4.1% (inactive)
7 | O=C(c1ccco1)N1CCN(S(=O)(=O)c2ccc3c(c2)CCN3C(=O)C2CCC2)CC1 | 81.5 | 130% (inactive) | 81.5% (inactive) | 101% (inactive) | 95.6% (inactive) | 11.7% (inactive) | 83.9 | 95.6 | -1.71% (inactive) | -6.5% (inactive)
8 | Cc1cc(C)nc(N2CCCC(C(=O)Nc3ccc4c(c3)OCO4)C2)n1 (stereo not given) | 93 | 104% (inactive) | 93% (inactive) | 96.9% (inactive) | 98.5% (inactive) | 8.88% (inactive) | 89.6 | 98.5 | -5.54% (inactive) | -12.3% (inactive)
9 | CSc1nnc2n(CCc3ccccc3)c(=O)c3c4c(sc3n12)CCCC4 | 104 | 94% (inactive) | 104% (inactive) | 96.3% (inactive) | 102% (inactive) | 25.7% (inactive) | 76 | 102 | -1.45% (inactive) | 0.16% (inactive)
10 | N[C@@H](Cc1ccccc1)c1nnc2sc(SCc3ccccc3)nn12 | 90 | 84.5% (inactive) | 90% (inactive) | 85.2% (inactive) | 87.9% (inactive) | 11.5% (inactive) | 76.4 | 87.9 | -3.07% (inactive) | 0.48% (inactive)
11 | CN1C(=O)CC(N2CCC(C(N)=O)(N3CCCCC3)CC2)C1=O (stereo not given) | 104 | 86% (inactive) | 104% (inactive) | 104% (inactive) | 98.9% (inactive) | 7.3% (inactive) | 91.6 | 98.9 | -6.8% (inactive) | 5.25% (inactive)
12 | Cc1ccc(OCC(=O)NCCN2CCCC2)cc1 | 97.5 | 84.5% (inactive) | 97.5% (inactive) | 86% (inactive) | 95.9% (inactive) | 9.56% (inactive) | 86.4 | 95.9 | -6.8% (inactive) | 2.3% (inactive)
13 | Cc1nnc(SCC(=O)NCCN2C(=O)CSC2=O)s1 | 96.5 | 102% (inactive) | 96.5% (inactive) | 114% (inactive) | 98.3% (inactive) | -1.88% (inactive) | 100 | 98.3 | -3.24% (inactive) | 0.63% (inactive)
14 | N#CC1=C(N)SC(N)=C(C#N)C1c1ccc(C(F)(F)F)cc1 | 90 | 104% (inactive) | 90% (inactive) | 56.3% (inactive) | 84.3% (inactive) | -4.95% (inactive) | 89.3 | 84.3 | 5.58% (inactive) | 0.82% (inactive)
